# This is a sample that favours compounds with a hit; in the whole collection about 6.3% have one here.
# M1 antag: antagonists of rat M1 muscarinic receptor. Muscarinic acetylcholine receptor M1 (Rattus norvegicus), P08482. CHO-M1 cells, Fluo-4 calcium, ACh EC80 antagonist mode; active compounds read low. B-score at 10 µM. 64,000 compounds, 3.4% hits. AID 628, 2007;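 active = calcium fluorescence response, raw or row-and-column corrected B-score, differing from the plate sample mean either way at a set confidence level, mostly lower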
# M1 agonist: M1 muscarinic receptor agonists, primary screen, CHO-M1 cells, Fluo-4 calcium, agonist mode | Muscarinic acetylcholine receptor M1 | Fluo-4 calcium fluorescence; active compounds read high | B-score at 10 µM | 64,000 compounds, 3% hits;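 active = fluorescence rise, raw or as B-score row- and column-corrected plate score, outside the 99.7% band of its plate's samples, either direction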
# RORA act: activators of orphan receptor RORA, primary screen, cell-based, luminescence. Nuclear receptor ROR-alpha (Homo sapiens), P35398. CHO-K1 Gal4-RORA LBD luciferase reporter; percent increase over mock-subtracted basal signal. activation, % at 10 µM. 65,000 compounds, 1.5% hits;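 active = activation above the mean of all tested compounds plus 3 SD, cut at about 49% in these data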;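 note: 0% = DMSO-treated RORA cells and 100% = added signal equal to DMSO minus mock-transfected cells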
# Target sequence (P35398 whole entry, looked up, the tested form may be a part): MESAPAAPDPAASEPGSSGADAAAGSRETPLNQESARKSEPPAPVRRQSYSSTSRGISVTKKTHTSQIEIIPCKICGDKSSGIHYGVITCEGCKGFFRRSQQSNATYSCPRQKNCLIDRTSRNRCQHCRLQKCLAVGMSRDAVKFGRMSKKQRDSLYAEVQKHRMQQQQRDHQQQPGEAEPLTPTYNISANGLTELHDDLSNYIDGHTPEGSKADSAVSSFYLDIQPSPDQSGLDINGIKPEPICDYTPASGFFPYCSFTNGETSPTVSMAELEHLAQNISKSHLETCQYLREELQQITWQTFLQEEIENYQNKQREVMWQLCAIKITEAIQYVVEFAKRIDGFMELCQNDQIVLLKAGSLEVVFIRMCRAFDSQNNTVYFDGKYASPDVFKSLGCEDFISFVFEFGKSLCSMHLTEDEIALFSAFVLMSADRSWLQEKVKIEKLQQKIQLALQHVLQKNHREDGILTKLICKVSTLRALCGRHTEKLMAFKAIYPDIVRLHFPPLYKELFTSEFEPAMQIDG
# SF-1 act: activators of human SF-1, primary screen, cell-based, CHO-K1, Gal4-SF-1 LBD, luciferase luminescence; 65,000 compounds, 1.9% hits; activation, % at 10 µM; CHO-K1 Gal4-SF-1 LBD luciferase reporter; % increase over DMSO SF-1-specific signal; Steroidogenic factor 1 (Homo sapiens), Q13285;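 active = activation above the mean activation of all tested compounds plus 3 SD, cut at about 50% in these data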
#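 Material: Transient Gal4-SF-1 LBD reporter, CHO-K1 | Input: 4,000 cells/well | Dosing: One dose, 10 µM compound, 1% DMSO | Incubation: 20 h compound treatment, 37 °C | Detection: SteadyLite luciferase luminescence | Evaluation: Percent activation relative to DMSO median and mock-transfected background | Benchmarks: DMSO-treated SF-1-transfected cells as negative, DMSO-treated mock-transfected cells lacking SF-1 as background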
# MT1-MMP txn act: MT1-MMP promoter reporter activation – cell-based, luciferase luminescence, primary screen; HT1080 MT1-MMP promoter luciferase reporter, overnight; active compounds read high; activation factor at 10 µM; 86,000 compounds, 0.16% hits; AID 750, 2007;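 active = activation factor of at least 2 for MT1-MMP transcription at 10 µM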
# M1 antag conf: rat M1 muscarinic receptor antagonists, confirmation, CHO cells, Fluo-4 calcium, duplicate; shares compounds with M1 antag; calcium response (max-min fluorescence) at 10 µM; ACh EC80 antagonism; active compounds read low; 1,700 compounds, 43% hits;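 active = calcium response below the same-plate mean of wells given acetylcholine alone at its 80%-effect dose, minus 3 SD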;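 note: raw fluorescence intensity difference in arbitrary instrument units and not normalized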
# mGluR4 antag: human mGluR4 response to M1 antagonist hits, M1 allosteric modulator project, cell-based, antagonist mode, secondary assay 1. CHO-mGluR4 calcium flux, Fluo-4 fluorescence, glutamate EC80; active compounds read low. AID 678, 2007. fluorescence response (max-min) at 10 µM. shares compounds with M1 antag. 1,700 compounds, 0.9% hits;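 active = fluorescence response below the plate's average for near-maximal glutamate wells, less 3 SD of those wells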;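 note: raw unnormalized fluorescence span taken in the window right after glutamate addition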
# * = called active by the depositor; . = no result shown.
SMILES,M1 antag,M1 agonist,RORA act,SF-1 act,MT1-MMP txn act,M1 antag conf,mGluR4 antag
COc1ccccc1-c1cc2ccccc2[nH]1,.,.,.,.,1.9,.,.
COc1ccc(CCNC(=O)CSC2=Nc3ccccc3C3=NC(C(C)C)C(=O)N23)cc1OC (configuration not stated),-3.47*,-1.36,-10.7,-1.4,1.1,565,228
O=C(NCc1cccnc1)NC1(C(F)(F)F)Oc2ccc(Cl)cc2O1 (configuration not stated),-1.58*,-0.1,3.9,-17.0,1.1,410*,246
CCOc1ccccc1NC(=O)CSc1nc2cccnc2n1C,-0.0469,1.51,31.7,-9.3,1.4,.,.
CC1CC(C)CN(CC(C)(C)NS(=O)(=O)c2ccccc2)C1 (configuration not stated),-2.57*,1.5,-16.5,17.0,1.1,548,246
CCN(CC)CCNC(=O)c1sc2nc(-c3ccccc3)cn2c1C,-0.793*,0.0276,9.9,10.9,1.2,345*,212
COc1cc(-c2nc(S(=O)(=O)c3ccc(C)cc3)c(N3CCOCC3)o2)cc(OC)c1OC,-13.1*,0.427,-5.0,-23.9,1,569,183
C=CCn1c(NCc2ccc(N(C)C)cc2)nc2ccccc21,-2.27*,-0.972,38.9,21.4,.,584,220
Cn1c(-c2ccc3c(c2)OCO3)cnc1NCc1cccc(Cl)c1,-16.6*,-1.2,6.1,-3.0,1.4,109*,221
CC1(C)Nc2ccccc2N(CC(=O)N2CCCCC2)C1=O,-1.26*,-0.064,9.4,15.1,1.1,687,237
c1ccc2sc(NC3=NCN(Cc4ccc5c(c4)OCO5)CN3)nc2c1,-0.595,0.00374,-13.7,-7.5,1.2,.,.
Cc1ccc(C)n1-c1sccc1C(=O)O,.,.,.,.,1.3,.,.
COC(=O)N1[C@H](Cc2ccccc2)C=C[C@]1(C)C(=O)NCc1ccc(C)o1,.,.,.,.,1,.,.
O=C1CC(N2CCN(c3ccccc3Cl)CC2)C(=O)N1c1cccc(F)c1 (configuration not stated),-1.74*,0.543,-27.6,3.7,1.1,650,229
Cc1cc(C(C)(C)C)cc(C)c1CC1=NCCN1,-8.41*,-0.0122,-11.6,0.4,1.1,412*,244
CN1CCN(c2ccc(Cl)cc2NS(=O)(=O)c2ccccc2Cl)CC1,-3.65*,-1.15,15.4,25.8,1,345*,261
COC(=O)c1ccc(C(NC(=O)OCc2ccccc2)/C(C)=C/[C@@H](C)C(=O)NCc2cccnc2)cc1 (some centres not stated),.,.,.,.,1.8,.,.
COC(=O)c1[nH]c2ccc(C)cc2c1NC(=O)CCN1CCN(Cc2ccc3c(c2)OCO3)CC1,-20.2*,-0.0243,5.4,-10.6,1.1,38.2*,226
CCOC(=O)c1cnc2c(C)cccc2c1NCc1ccco1,-8.34*,1.81,.,.,.,321*,249
CCOC(=O)CNC(=O)CSc1nc(NCc2ccccc2)nc(N(C)C)n1,-1.77*,0.481,-0.6,-7.9,1,683,254
CCc1nc(N2CCN(C(=O)c3ccco3)CC2)c2oc3ccccc3c2n1,-1.47,1.96,5.6,3.2,1.1,.,.
CC(C)(C)c1ccc(C(=O)Nc2ccc(NC(=O)c3ccco3)cc2)cc1,.,.,.,.,1.1,.,.
CCOC(=O)N1CCN(C(=O)C2CCN(Cc3nc(-c4ccccc4C)oc3C)CC2)CC1,-3.04*,-0.723,3.5,-12.3,1.1,538,224
CCOC(=O)c1cnc2ccccc2c1NCCO,-2.92*,1.3,-7.0,-0.1,1.1,409*,212
Cc1ccc2c(c1)NC(=O)C(CC(=O)NCCCN1CCCCC1C)O2 (configuration not stated),-0.0901,1.62,0.5,-5.2,1.2,.,.
SMILES,M1 antag,M1 agonist,RORA act,SF-1 act,MT1-MMP txn act,M1 antag conf,mGluR4 antag
CCOC(=O)c1[nH]c2ccc(Br)cc2c1NC(=O)CCN1CCC(C(=O)OCC)CC1,-5.16*,-0.484,-8.9,-7.0,1.3,408*,247
COC(=O)c1[nH]c2ccccc2c1NC(=O)CN1CCC(C(N)=O)(N2CCCCC2)CC1,-2.55*,1.31,17.2,29.4,1.1,550,191
COCCn1c(C(C)C)nc2oc3ccccc3c(=O)c2c1=O,0.113,0.113,7.3,-28.9,0.9,.,.
CC(O)(C#CCN1CCCC1)c1ccccc1 (configuration not stated),-2.27*,-0.934,4.2,-19.5,1.1,493,212
Nn1cc(-c2ccccc2)nc1SCC(=O)N1CCN(S(=O)(=O)c2ccccc2)CC1,-0.501,-0.25,-2.4,3.2,1,.,.
CCOC(=O)c1c(C)oc2c1cc(O)c1ccccc12,0.111,0.591,-16.9,10.0,1.8,.,.
O=C(OCCN1CCCC1)C1(c2ccccc2)CCCC1,-14.7*,0.259,7.0,-0.5,1.1,28.3*,166
CCOC(=O)Nc1ccc2c(c1)N(C(=O)CCN1CCOCC1)c1ccccc1S2,-6.47*,-0.556,-23.6,-7.6,1,434*,236
CCOC(=O)N1CCN(C(=O)c2oc3ccc(S(=O)(=O)N4CCOCC4)cc3c2C)CC1,-0.274,0.171,14.4,1.3,1,.,.
O=C(Nc1ccc2nn(-c3ccccc3)nc2c1)c1ccco1,.,.,.,.,1.3,.,.
COC(=O)c1[nH]c2cccc(OC)c2c1NC(=O)CCN1CC(C)CC(C)C1 (configuration not stated),-3.35*,0.589,13.4,3.1,1.1,584,266
Cc1cc(C)nc(SCC(=O)Oc2ccc3oc(=O)cc(C)c3c2)n1,-2.57*,-0.309,-8.8,4.1,1.1,685,163
Cc1cccc(-n2ncc3c(NCc4cccs4)ncnc32)c1,0.0426,0.158,46.3,21.9,1.8,.,.
COc1ccc(CCn2c(C)cc3c(c2=O)C(c2ccc4c(c2)OCO4)C(C#N)=C(N)O3)cc1OC (configuration not stated),-0.208,-0.0631,17.1,47.4,1.1,.,.
CC(C)OC(=O)c1c(NC(=O)c2ccco2)sc2c1CCCCC2,.,.,.,.,1.3,.,.
CC1CCCCN1CCNC(=O)c1cc2c(-c3ccccc3F)nn(C)c2s1 (configuration not stated),-5.46*,-0.104,3.2,13.8,1.3,374*,207
Cc1ccc(NC(=O)N2CCC(C(=O)Nc3ccc(C)cc3C)CC2)cc1,.,.,.,.,1.1,.,.
CC(NC(=O)Nc1nnc(C(F)(F)F)s1)(C(F)(F)F)C(F)(F)F,-1.26*,4.07,-94.5,-93.9,1.1,513*,290
c1ccc(-c2nc(-c3ccncc3)no2)cc1,0.613,1.14,32.4,21.3,1.1,.,.
CC1(C)CC2(CCO1)N1CC3(C)CN2CC(C)(C1)C3O (configuration not stated),-0.0184,0.0709,0.5,6.4,1.1,.,.

# Screening data from PubChem.
